# Laboratory results reported in ChEMBL document CHEMBL1122593, “Phosphorus-nitrogen compounds. 24. Phosphoramide mustard carrier derivatives” (1984).
# “And” between values parts separate entries of the source, which are not always exact repeats. Identical values can stand only once.
# Legend:
# [1] = tested on: P388; test: Antitumor activity against P388 Lymphocytic leukemia and treated mean survival time per control mean survival time was determined at 200 mg/kg; assay type: functional, Mus musculus
# Procedure, shortened: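 Mice bearing P388 lymphocytic leukaemia, tested by NCI contractors. Compound given as five consecutive injections beginning 1 day after tumour cell inoculation. T/C% = (treated/control) × 100.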
# [2] = tested on: L1210; test: Antitumor activity against L1210 lymphoid leukemia and treated mean survival time per control mean survival time was determined at 500 mg/kg; assay type: functional, Mus musculus
# Procedure, shortened: (§1)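 Mice bearing L1210 lymphoid leukaemia, tested by NCI contractors. Compound given as a single injection 1 day after tumour cell inoculation. T/C% = (treated/control) × 100.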
# [3] = tested on: Mus musculus; test: Antitumor activity against CD8F1 mammary tumor and treated mean survival time per control mean survival time was determined at 300 mg/kg; assay type: functional
# Procedure, shortened: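 Mice bearing CD8F1 mammary tumour, tested by NCI contractors. Compound given as a single injection starting 20 days after tumour cell inoculation. T/C% = (treated/control) × 100.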
# [4] = tested on: L1210; test: Antitumor activity against L1210 lymphoid leukemia and treated mean survival time per control mean survival time was determined at 300 mg/kg; assay type: functional, Mus musculus; procedure, shortened: as §1
# [5] = Antitumor activity against Lewis lung carcinomia and treated mean survival time per control mean survival time was determined at 50 mg/kg; assay type: functional, Mus musculus
# Procedure, shortened: (§2)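 Mice bearing Lewis lung carcinoma, tested by NCI contractors. Compound given as nine consecutive injections beginning 1 day after tumour cell inoculation. T/C% = (treated/control) × 100.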
# [6] = Antitumor activity against Lewis lung carcinomia and treated mean survival time per control mean survival time was determined at 400 mg/kg; assay type: functional, Mus musculus; procedure, shortened: as §2
smiles,measurement,setting,value
NP(=O)(Oc1c2occc2cc2ccc(=O)oc12)N(CCCl)CCCl (centres undefined),T/C,[1],114%
NP(=O)(Oc1cccc2c(OP(N)(=O)N(CCCl)CCCl)cccc12)N(CCCl)CCCl (centres undefined),T/C,[2],95%
CC/C(=C(/CC)c1ccc(OP(N)(=O)N(CCCl)CCCl)cc1)c1ccc(OP(N)(=O)N(CCCl)CCCl)cc1 (centres undefined),T/C,[1]; 200 mg/kg,100% and 104%
same,T/C,[3],39%
same,T/C,[4],113%
CC/C(=C(/CC)c1ccc(OP(=O)(Cl)N(CCCl)CCCl)cc1)c1ccc(OP(=O)(Cl)N(CCCl)CCCl)cc1 (centres undefined),T/C,[2],100%
CC(C)N1C[C@@H](COc2cccc3ccccc23)O[P@@]1(=O)N(CCCl)CCCl (racemic),T/C,[2]; 500 mg/kg,130% and 110% and 90%
CC(C)N1C[C@H](COc2cccc3ccccc23)O[P@@]1(=O)N(CCCl)CCCl (racemic),T/C,[5],95%
same,T/C,[6],90%
